ChEMBL document CHEMBL1156816, “Antiangiogenic effect of dual/selective alpha(5)beta(1)/alpha(v)beta(3) integrin antagonists designed on partially modified retro-inverso cyclotetrapeptide mimetics” (J Med Chem, 2010)
Activity calls are given as the source filed them. No cut-off for these calls is given here. Non-standard residues stand in square brackets, D forms with d. Residues, ends and D or L forms follow the SMILES beside them.

How the values were obtained:
Integrin alpha-V/beta-3 [1] = target: T1, Integrin alpha-V/beta-3 (Homo sapiens, UniProt P05106+P06756); assay: Inhibition of alphavbeta3 integrin-mediated cell adhesion in human SK-MEL-24 cells on fibronectin coated plate after 30 mins; assay type: cell-based
T1 sequence (P05106 27-788 limits assumed): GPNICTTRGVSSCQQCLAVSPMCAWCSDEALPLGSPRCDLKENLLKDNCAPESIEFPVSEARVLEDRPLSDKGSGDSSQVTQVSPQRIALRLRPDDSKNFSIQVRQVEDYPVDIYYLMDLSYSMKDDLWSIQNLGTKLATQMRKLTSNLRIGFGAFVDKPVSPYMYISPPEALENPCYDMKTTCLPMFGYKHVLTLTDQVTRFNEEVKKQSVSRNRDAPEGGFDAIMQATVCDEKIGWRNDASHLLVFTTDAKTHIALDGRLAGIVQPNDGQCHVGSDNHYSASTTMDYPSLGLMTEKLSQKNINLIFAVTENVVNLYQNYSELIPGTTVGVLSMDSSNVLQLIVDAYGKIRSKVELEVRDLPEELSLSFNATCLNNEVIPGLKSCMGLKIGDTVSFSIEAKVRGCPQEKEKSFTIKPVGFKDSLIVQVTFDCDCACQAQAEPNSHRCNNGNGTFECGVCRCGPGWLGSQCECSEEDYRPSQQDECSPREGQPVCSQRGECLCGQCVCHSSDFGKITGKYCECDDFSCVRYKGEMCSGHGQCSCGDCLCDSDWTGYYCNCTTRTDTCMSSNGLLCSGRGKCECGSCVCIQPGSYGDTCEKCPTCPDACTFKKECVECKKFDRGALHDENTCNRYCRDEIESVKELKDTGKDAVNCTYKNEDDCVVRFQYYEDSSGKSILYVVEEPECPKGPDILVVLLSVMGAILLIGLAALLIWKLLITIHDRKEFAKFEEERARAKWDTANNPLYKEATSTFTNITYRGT
T1 sequence (P06756 31-889 limits assumed): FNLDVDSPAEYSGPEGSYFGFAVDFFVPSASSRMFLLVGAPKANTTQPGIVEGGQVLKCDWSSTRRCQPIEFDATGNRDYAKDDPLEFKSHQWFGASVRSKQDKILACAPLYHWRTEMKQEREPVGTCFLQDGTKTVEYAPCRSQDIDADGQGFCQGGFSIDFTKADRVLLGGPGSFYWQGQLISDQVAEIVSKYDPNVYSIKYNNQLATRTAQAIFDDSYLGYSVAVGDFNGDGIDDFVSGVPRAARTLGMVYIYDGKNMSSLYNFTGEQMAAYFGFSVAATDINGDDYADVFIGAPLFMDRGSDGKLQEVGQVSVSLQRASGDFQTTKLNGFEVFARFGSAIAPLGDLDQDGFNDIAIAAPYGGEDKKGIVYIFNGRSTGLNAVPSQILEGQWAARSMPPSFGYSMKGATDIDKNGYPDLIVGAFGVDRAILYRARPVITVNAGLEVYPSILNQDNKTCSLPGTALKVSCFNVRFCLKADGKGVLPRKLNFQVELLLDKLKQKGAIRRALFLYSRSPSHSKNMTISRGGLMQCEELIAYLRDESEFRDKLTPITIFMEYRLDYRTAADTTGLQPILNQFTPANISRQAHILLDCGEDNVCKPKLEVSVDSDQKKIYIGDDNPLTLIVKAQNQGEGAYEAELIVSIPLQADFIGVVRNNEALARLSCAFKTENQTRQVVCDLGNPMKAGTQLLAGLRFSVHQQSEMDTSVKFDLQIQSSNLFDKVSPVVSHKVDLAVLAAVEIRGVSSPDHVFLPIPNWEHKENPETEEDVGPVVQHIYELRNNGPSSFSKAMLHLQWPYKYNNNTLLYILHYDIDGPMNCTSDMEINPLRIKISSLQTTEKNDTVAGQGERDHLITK
T1 sequence (P06756 891-1048 limits assumed): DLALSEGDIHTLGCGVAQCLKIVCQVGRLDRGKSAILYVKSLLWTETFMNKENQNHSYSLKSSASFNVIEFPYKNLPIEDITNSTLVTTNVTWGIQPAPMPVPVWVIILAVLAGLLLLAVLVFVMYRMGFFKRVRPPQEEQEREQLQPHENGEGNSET

Integrin alpha-V/beta-3 [2] = target: T1, Integrin alpha-V/beta-3; assay: Inhibition of alphavbeta3 integrin-mediated cell adhesion in HUVEC on vitronectin coated plate after 30 mins
HUVEC [3] = assay: Cytotoxicity against HUVEC assessed as change in cell morphology at 10 uM after 16 hrs by flow cytometry using Annexin V/propidium staining; assay type: cell-based; conditions: human
In short: (§1)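 HUVEC exposed 16 h to 1 or 10 μM cyclopeptide; morphology examined. For flow cytometry, cells were detached and fixed 15 min in 1% paraformaldehyde, then PBS-washed. They were resuspended in 10 mM Hepes/NaOH pH 7.4, 140 mM NaCl, 5 mM CaCl₂ with Annexin-V-Fluos and propidium iodide, kept 15 min at room temperature in the dark, then analyzed for intact, apoptotic and necrotic cells.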

HUVEC [4] = assay: Cytotoxicity against HUVEC assessed as increase in level of necrotic cells at 1 uM after 16 hrs by flow cytometry using Annexin V/propidium staining; assay type: cell-based; conditions: human; in short: as §1
HUVEC [5] = assay: Cytotoxicity against HUVEC assessed as increase in level of necrotic cells at 10 uM after 16 hrs by flow cytometry using Annexin V/propidium staining; assay type: cell-based; conditions: human; in short: as §1
HUVEC [6] = assay: Cytotoxicity against HUVEC assessed as change in cell morphology at 1 uM after 16 hrs by flow cytometry using Annexin V/propidium staining; assay type: cell-based; conditions: human; in short: as §1
Integrin alpha-5/beta-1 = Integrin alpha-5/beta-1 (Homo sapiens, UniProt P05556+P08648); assay: Inhibition of alpha5beta1 integrin-mediated cell adhesion in human K562 cells on fibronectin coated plate after 30 mins; assay type: cell-based
Sequence of Integrin alpha-5/beta-1 (P05556 21-798 limits assumed): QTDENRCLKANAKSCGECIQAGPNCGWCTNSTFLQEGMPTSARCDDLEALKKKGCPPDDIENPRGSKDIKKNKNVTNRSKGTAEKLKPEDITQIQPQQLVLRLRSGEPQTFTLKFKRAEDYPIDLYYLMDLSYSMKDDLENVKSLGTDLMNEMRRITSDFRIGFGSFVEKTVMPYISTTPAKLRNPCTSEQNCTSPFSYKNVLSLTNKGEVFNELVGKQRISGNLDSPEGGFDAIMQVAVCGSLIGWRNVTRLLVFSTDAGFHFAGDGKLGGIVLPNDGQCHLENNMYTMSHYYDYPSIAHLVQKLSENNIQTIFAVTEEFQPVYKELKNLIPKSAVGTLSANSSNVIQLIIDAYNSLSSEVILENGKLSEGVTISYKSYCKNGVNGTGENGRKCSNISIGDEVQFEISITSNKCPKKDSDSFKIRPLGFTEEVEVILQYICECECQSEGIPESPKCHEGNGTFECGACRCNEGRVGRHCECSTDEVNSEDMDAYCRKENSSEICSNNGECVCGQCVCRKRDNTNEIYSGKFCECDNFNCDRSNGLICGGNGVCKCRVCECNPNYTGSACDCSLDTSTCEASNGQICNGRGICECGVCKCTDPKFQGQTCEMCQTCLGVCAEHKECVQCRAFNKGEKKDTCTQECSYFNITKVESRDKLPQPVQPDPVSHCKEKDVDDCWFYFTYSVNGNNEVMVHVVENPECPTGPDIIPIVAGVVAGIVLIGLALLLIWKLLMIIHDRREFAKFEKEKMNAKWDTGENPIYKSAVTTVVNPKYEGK
Sequence of Integrin alpha-5/beta-1 (P08648 42-894 limits assumed): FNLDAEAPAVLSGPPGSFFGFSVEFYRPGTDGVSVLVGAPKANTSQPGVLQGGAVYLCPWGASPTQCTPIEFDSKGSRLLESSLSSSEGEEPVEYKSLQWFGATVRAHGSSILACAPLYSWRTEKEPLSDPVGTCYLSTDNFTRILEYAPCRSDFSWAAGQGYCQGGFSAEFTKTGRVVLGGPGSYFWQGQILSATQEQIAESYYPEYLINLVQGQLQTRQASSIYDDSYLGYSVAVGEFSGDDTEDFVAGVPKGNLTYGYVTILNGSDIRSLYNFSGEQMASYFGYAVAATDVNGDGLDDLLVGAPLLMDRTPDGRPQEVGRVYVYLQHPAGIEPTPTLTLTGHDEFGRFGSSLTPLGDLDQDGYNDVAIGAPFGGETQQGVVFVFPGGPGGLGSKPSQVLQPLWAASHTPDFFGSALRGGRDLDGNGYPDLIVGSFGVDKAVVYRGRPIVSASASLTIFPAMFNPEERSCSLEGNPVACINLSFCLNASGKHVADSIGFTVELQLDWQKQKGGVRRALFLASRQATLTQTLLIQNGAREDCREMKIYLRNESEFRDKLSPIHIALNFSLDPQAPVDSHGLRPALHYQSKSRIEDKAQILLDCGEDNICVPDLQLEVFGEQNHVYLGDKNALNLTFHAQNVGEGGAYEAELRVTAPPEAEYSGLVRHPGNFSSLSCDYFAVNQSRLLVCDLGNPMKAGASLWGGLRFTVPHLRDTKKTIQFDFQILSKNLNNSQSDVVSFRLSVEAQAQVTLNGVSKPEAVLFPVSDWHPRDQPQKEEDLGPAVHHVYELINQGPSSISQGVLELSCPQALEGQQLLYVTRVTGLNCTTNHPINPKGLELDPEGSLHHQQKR
Sequence of Integrin alpha-5/beta-1 (P08648 895-1049 limits assumed): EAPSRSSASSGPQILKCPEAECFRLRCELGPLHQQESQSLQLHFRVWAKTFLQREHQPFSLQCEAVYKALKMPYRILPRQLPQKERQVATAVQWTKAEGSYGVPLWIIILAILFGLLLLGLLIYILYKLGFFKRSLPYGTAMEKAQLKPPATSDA
In short: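 Wells coated overnight at 4 °C with fibronectin or vitronectin (10 μg/mL). Cells were preincubated 30 min at room temperature with compound (≤1% DMSO), then plated at 50000/well and left 1 h at room temperature. After PBS wash, adherent cells were quantified by hexosaminidase substrate read at 405 nm against a calibration curve. Quadruplicate, ≥3 repeats; IC50 calculated.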

HUVEC [7] = assay: Antiangiogenic activity in HUVEC on Matrigel assessed as reduction of bFGF-induced tube branches measured per square mm at 10 uM after 16 hrs by microscopic analysis; assay type: functional
In short: (§2)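 HUVEC (passages 2-7, cultured in EGM) seeded at 5000 cells/well on Matrigel-precoated wells with test compound, with or without bFGF 30 ng/mL. Vehicle up to 1% DMSO in medium. Incubated 16 h at 37 °C. Capillary-like tubes examined by microscopy with camera and counted as tubes per square millimeter. Quadruplicate, repeated three times; mean ± SEM; Newman-Keuls test after ANOVA.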

HUVEC [8] = assay: Inhibition of bFGF-induced angiogenesis in HUVEC on Matrigel assessed as endothelial morphogenesis at 1 uM after 16 hrs by microscopic analysis; assay type: functional, cell-based; conditions: Homo sapiens; in short: as §2
HUVEC [9] = assay: Inhibition of bFGF-induced angiogenesis in HUVEC on Matrigel assessed as number of tube branches at 100 to 500 nM after 16 hrs by microscopic analysis; assay type: functional, cell-based; conditions: Homo sapiens; in short: as §2
HUVEC [10] = assay: Antiangiogenic activity in HUVEC on Matrigel assessed as inhibition of bFGF-induced tube formation at 1 uM after 16 hrs; assay type: functional, cell-based; conditions: Homo sapiens; in short: as §2
HUVEC [11] = assay: Inhibition of bFGF-induced angiogenesis in HUVEC cells on Matrigel assessed as number of tube branches at 10 nM after 16 hrs by microscopic analysis; assay type: functional, cell-based; conditions: Homo sapiens; in short: as §2
[12] = in the assay text read “at 1 uM” for “at 10 uM”

IC50 (Integrin alpha-V/beta-3 [1]) [µM]	IC50 (Integrin alpha-V/beta-3 [2]) [µM]	IC50 (Integrin alpha-5/beta-1) [µM]	SMILES	Activity (HUVEC [3])	Activity (HUVEC [4])	Activity (HUVEC [5])	Activity (HUVEC [6])	Activity (HUVEC [7]; Homo sapiens)	Activity (HUVEC [8])	Activity (HUVEC [9])	Activity (HUVEC [10])	Activity (HUVEC [7]; [12])	Activity (HUVEC [11])
> 100	> 100	> 100	NC(N)=NCCC[C@H]1NC(=O)CC(=O)N[C@@H](CC(=O)O)C(=O)N[C@H](Cc2ccccc2)CNC1=O	Non-toxic	Non-toxic	Non-toxic	Non-toxic	–	–	–	–	–	–
> 100	> 100	> 100	CC(C)[C@@H]1NC(=O)[C@@H](Cc2ccccc2)NC(=O)[C@H](CC(=O)O)NC(=O)[C@H](C)NC(=O)[C@H](CCCN=C(N)N)NC1=O (cyclo(AD[dF]VR))	–	–	–	–	–	–	–	–	–	–
–	–	–	N=C(N)NCCC[C@H]1NC(=O)CC(=O)N[C@H](CC(=O)O)C(=O)N[C@@H](Cc2ccccc2)CNC1=O	–	–	–	–	inactive	–	–	–	–	–
2.3	1.5	4.7	N=C(N)NCCC[C@H]1NC(=O)CC(=O)N[C@@H](CC(=O)O)C(=O)N[C@@H](Cc2ccccc2)CNC1=O	Non-toxic	Non-toxic	Non-toxic	Non-toxic	inactive	–	–	–	–	–
0.18	0.24	0.024	NC(N)=NCCC[C@@H]1NC(=O)CC(=O)N[C@@H](CC(=O)O)C(=O)N[C@H](Cc2ccccc2)CNC1=O	Non-toxic	Non-toxic	Non-toxic	Non-toxic	–	–	–	–	–	–
2.1	0.92	1.3	N=C(N)NCCC[C@@H]1NC(=O)CC(=O)N[C@H](CC(=O)O)C(=O)N[C@H](Cc2ccccc2)CNC1=O	Non-toxic	Non-toxic	Non-toxic	Non-toxic	inactive	–	–	–	–	–
–	–	–	N=C(N)NCCC[C@H]1NC(=O)CC(=O)N[C@H](CC(=O)O)C(=O)N[C@H](Cc2ccccc2)CNC1=O	–	–	–	–	inactive	–	–	–	–	–
> 100	> 100	> 100	N=C(N)NCCC[C@@H]1NC(=O)CC(=O)N[C@H](CC(=O)O)C(=O)N[C@@H](Cc2ccccc2)CNC1=O	Non-toxic	Non-toxic	Non-toxic	Non-toxic	inactive	–	–	–	–	–
> 100	> 100	> 100	NC(N)=NCCC[C@H]1NC(=O)CC(=O)N[C@H](CC(=O)O)C(=O)N[C@@H](Cc2ccccc2)CNC1=O	Non-toxic	Non-toxic	Non-toxic	Non-toxic	–	–	–	–	–	–
11	25.2	0.52	N=C(N)NCCC[C@@H]1NC(=O)CC(=O)N[C@@H](CC(=O)O)C(=O)N[C@@H](Cc2ccccc2)CNC1=O	Non-toxic	Non-toxic	Non-toxic	Non-toxic	–	Active	inactive	Active	6.8	inactive
–	–	–	N=C(N)NCCC[C@@H]1NC(=O)CC(=O)N[C@@H](CC(=O)O)C(=O)N[C@H](Cc2ccccc2)CNC1=O	–	–	–	–	–	Active	inactive	Active	5.1	inactive
–	–	34.7	CC(C)[C@@H]1NC(=O)[C@@H](Cc2ccccc2)NC(=O)[C@H](CC(=O)O)NC(=O)CNC(=O)[C@H](CCCN=C(N)N)NC1=O [CYCLORGDFV]	–	–	–	–	–	–	–	–	–	–
–	–	–	N=C(N)NCCC[C@H]1NC(=O)CC(=O)N[C@@H](CC(=O)O)C(=O)N[C@H](Cc2ccccc2)CNC1=O	–	–	–	–	inactive	–	–	–	–	–
> 100	> 100	> 100	NC(N)=NCCC[C@H]1NC(=O)CC(=O)N[C@H](CC(=O)O)C(=O)N[C@H](Cc2ccccc2)CNC1=O	Non-toxic	Non-toxic	Non-toxic	Non-toxic	–	–	–	–	–	–
